pKd: −log10 of the molar value.
Legend:
[1] = molecular target: Type 1 fimbrin D-mannose specific adhesin (Escherichia coli K-12, UniProt P08191); assay: (§1) Displacement of fluorescent tracer 3'-chloro-N-(2-(3-(3',6'-dihydroxy-3-oxo-3H-spiro[isobenzofuran-1,9'-xanthen]-5-yl)thioureido)ethyl)-4'-(alpha-D-mannopyranosyloxy)biphenyl-4-carboxamide from Escherichia coli F18 full-length FimH expressed in Escherichia coli HM125 assessed as dissociation constant incubated for 24 hrs by competitive binding based fluorescence polarization assay; settings: for pKd: read-out: Kd
Procedure, shortened: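 Competitive FP with full-length FimH at 300 nM and tracer at 500 nM; ligand serially diluted from 5 mM final, or 50 μM for some mannosides, in 20 mM HEPES pH 7.4, 150 mM NaCl, 50 μg/mL BSA, 5% DMSO (10% for poorly soluble ligands, top 500 μM). Read after 24 h, Ex 485/Em 535 nm. KD from competitive binding model fit.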

[2] = as §1, with “F18” for “F18 full-length”, “FimH […]” for “FimH”; settings: for pKd: read-out: Kd
Procedure, shortened: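 Competitive FP: 50 nM FimH lectin domain and 50 nM mannoside-fluorescein tracer; ligand serially diluted from 500 μM final in 20 mM HEPES pH 7.4, 150 mM NaCl, 50 μg/mL BSA, 5% DMSO (10% for poorly soluble ligands). Read after 24 h equilibration, Ex 485/Em 535 nm. KD from analytical competitive binding model fit.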

[3] = test system: Escherichia coli; assay: Ratio of kd for displacement of fluorescent tracer 3'-chloro-N-(2-(3-(3',6'-dihydroxy-3-oxo-3H-spiro[isobenzofuran-1,9'-xanthen]-5-yl)thioureido)ethyl)-4'-(alpha-D-mannopyranosyloxy)biphenyl-4-carboxamide from Escherichia coli F18 full-length FimH expressed in Escherichia coli HM125 to kd for displacement of fluorescent tracer 3'-chloro-N-(2-(3-(3',6'-dihydroxy-3-oxo-3H-spiro[isobenzofuran-1,9'-xanthen]-5-yl)thioureido)ethyl)-4'-(alpha-D-mannopyranosyloxy)biphenyl-4-carboxamide from Escherichia coli F18 FimH lectin domain expressed in Escherichia coli HM125
Procedure, shortened: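 Ratio of FP-derived KD for full-length FimH (300 nM protein, 500 nM tracer, ligand from 5 mM) over KD for lectin domain (50 nM each, ligand from 500 μM). Both in HEPES/NaCl/BSA buffer pH 7.4 with DMSO, 24 h equilibration, Ex 485/Em 535 nm, competitive binding model fit.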

[4] = Binding affinity to Escherichia coli F18 FimH lectin domain expressed in Escherichia coli HM125 assessed as dissociation constant by isothermal titration calorimetry
Procedure, shortened: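 ITC at 25 °C; protein dialyzed against 20 mM HEPES, 150 mM NaCl, pH 7.4, ligand dissolved in dialysate, 5% or 10% DMSO. Baselines corrected and peaks integrated, then global nonlinear regression fitting with confidence intervals.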

Type 1 fimbrin D-mannose specific adhesin, sequence (P08191 whole entry): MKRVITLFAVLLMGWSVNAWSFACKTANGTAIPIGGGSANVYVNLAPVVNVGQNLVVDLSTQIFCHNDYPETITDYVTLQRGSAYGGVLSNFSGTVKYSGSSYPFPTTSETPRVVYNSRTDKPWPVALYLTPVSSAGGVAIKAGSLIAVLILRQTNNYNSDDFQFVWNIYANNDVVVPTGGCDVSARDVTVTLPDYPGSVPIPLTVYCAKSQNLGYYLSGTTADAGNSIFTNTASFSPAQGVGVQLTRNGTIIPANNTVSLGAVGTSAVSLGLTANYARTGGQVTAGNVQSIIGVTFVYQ

Structure (SMILES)	pKd [1]	pKd [2]	Ratio [3]	pKd [4]	Kd [1]	Kd [2]
OC[C@H]1OC[C@H](OCc2ccccc2)[C@@H](O)[C@@H](O)[C@@H]1O	3.38	4.10	5.2			
OC[C@H]1O[C@H](Oc2ccc(-c3ccccc3)cc2)[C@@H](O)[C@@H](O)[C@@H]1O		7.82				
N#Cc1ccc(-c2ccc(O[C@H]3CO[C@H](CO)[C@@H](O)[C@H](O)[C@@H]3O)c(Cl)c2)cc1	5.16	7.00				
NC(=O)c1ccc(-c2ccc(O[C@H]3O[C@H](CO)[C@@H](O)[C@H](O)[C@@H]3O)cc2)cc1	6.62					
N#Cc1ccc(-c2ccc(O[C@H]3CO[C@H](CO)[C@@H](O)[C@H](O)[C@@H]3O)cc2)cc1	4.37	6.59		6.08		
NC(=O)c1ccc(-c2ccc(CO[C@H]3CO[C@H](CO)[C@@H](O)[C@H](O)[C@@H]3O)c(Cl)c2)cc1	4.23	5.80	37.6			
NC(=O)c1ccc(-c2ccc(O[C@H]3CO[C@H](CO)[C@@H](O)[C@H](O)[C@@H]3O)c(Cl)c2)cc1	5.13	6.92				
N#Cc1cccc(-c2ccc(CO[C@H]3CO[C@H](CO)[C@@H](O)[C@H](O)[C@@H]3O)c(Cl)c2)c1	4.45	5.84	24.7			
N#Cc1ccc(-c2ccc(O[C@H]3O[C@H](CO)[C@@H](O)[C@H](O)[C@@H]3O)c(Cl)c2)cc1	7.08	9.30				
N#Cc1ccc(-c2ccc(CO[C@H]3CO[C@H](CO)[C@@H](O)[C@H](O)[C@@H]3O)c(Cl)c2)cc1	4.42	5.89	29.1			
OC[C@H]1OC[C@H](OCc2ccc(-c3ccccc3)cc2)[C@@H](O)[C@@H](O)[C@@H]1O	3.96	5.25	19.3			
OC[C@H]1OC[C@H](Oc2ccc(-c3ccccc3)cc2Cl)[C@@H](O)[C@@H](O)[C@@H]1O	5.21	7.22				
CCCCCCCO[C@@H]1C[C@@H](O)[C@@H](O)[C@H](O)[C@@H](CO)O1					Not Active	Not Active
CCCCCCCO[C@H]1CO[C@H](CO)[C@@H](O)[C@H](O)[C@@H]1O	4.50	5.71	16.4			
CCCCCCCO[C@H]1O[C@H](CO)[C@@H](O)[C@H](O)[C@@H]1O	5.44	7.55				
N#Cc1ccc(-c2ccc(O[C@H]3O[C@H](CO)[C@@H](O)[C@H](O)[C@@H]3O)cc2)cc1	6.68					
OC[C@H]1O[C@H](Oc2ccc(-c3ccccc3)cc2Cl)[C@@H](O)[C@@H](O)[C@@H]1O	6.34	8.55				
OC[C@H]1OC[C@H](OCCCc2ccccc2)[C@@H](O)[C@@H](O)[C@@H]1O	3.90	5.15	17.8			
NC(=O)c1ccc(-c2ccc(CO[C@H]3CO[C@H](CO)[C@@H](O)[C@H](O)[C@@H]3O)cc2)cc1	3.93	5.57	42.7			
NC(=O)c1ccc(-c2ccc(O[C@H]3O[C@H](CO)[C@@H](O)[C@H](O)[C@@H]3O)c(Cl)c2)cc1	7.07	9.52				
N#Cc1ccc(-c2ccc(CO[C@H]3CO[C@H](CO)[C@@H](O)[C@H](O)[C@@H]3O)cc2)cc1	4.20	5.84	43.8			

Reference: ChEMBL document CHEMBL5500326, “Does size matter? - Comparing pyranoses with septanoses as ligands of the bacterial lectin FimH” (Eur J Med Chem, 2024)
